The source made the active and inactive calls. The rule behind the calls is not given here.
Tests used:
[1] = tested on: CREB-binding protein/Histone acetyltransferase p300/Cellular tumor antigen p53 (Homo sapiens), P04637+Q09472+Q92793 [Y220C]; experiment: AceTAC activity at FLAG-tagged p53Y220C mutant (unknown origin) expressed in human NCI-H1299 cells expressing p300/CBP assessed as increase in p53 acetylation at lysine 382 residue at 10 uM incubated for 24 hrs by western blot analysis relative to control; assay type: cell-based
Summary of the method: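 NCI-H1299 (p53Y220C) cells were treated at 0.1–10 μM (0.1, 0.3, 1, 3 or 10 μM) for 24 h. Lysates were Western blotted for p53 and p53K382ac, with vinculin as loading control. p53K382ac was normalised to total p53Y220C and quantified from two or three independent experiments.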

[2] = tested on: NCI-H1299; experiment: Antiproliferative activity against human NCI-H1299 cells expressing p53Y220C mutant assessed as reduction in cell viability incubated for 3 days by WST-8 assay; assay type: functional
Summary of the method: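 NCI-H1299 p53Y220C cells were exposed to compound over a concentration range for 72 h, in some runs after 72 h of control or p300 siRNA, before the viability read-out. Values are mean ± SD of three independent experiments.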

[3] = tested on: CREB-binding protein/Histone acetyltransferase p300/Cellular tumor antigen p53 (Homo sapiens), P04637+Q09472+Q92793 [Y220C]; experiment: Induction of interaction between FLAG-tagged p53Y220C mutant (unknown origin) and p300/CBP expressed in human NCI-H1299 cells assessed as ternary complex formation at 10 uM incubated for 24 hrs by co-immunoprecipitation analysis; assay type: cell-based
Summary of the method: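 NCI-H1299 p53-null and p53Y220C cells were treated with DMSO or compound at 10 μM for 24 h. p53-FLAG pull-down was followed by Western blotting for associated p300. Representative of two independent experiments.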

[4] = tested on: CREB-binding protein/Histone acetyltransferase p300/Cellular tumor antigen p53 (Homo sapiens), P04637+Q09472+Q92793 [Y220C]; experiment: AceTAC activity at FLAG-tagged p53Y220C mutant (unknown origin) expressed in human NCI-H1299 cells expressing p300/CBP and transfected with control siRNA assessed as increase in p53 acetylation at lysine 382 residue at 1 to 10 uM incubated for 24 hrs by western blot analysis; assay type: cell-based; details: dose 1-10 µM
Summary of the method: (§1)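 NCI-H1299 cells stably expressing p53Y220C were given control or p300 siRNA, then treated at 0, 1 or 10 μM for 24 h. Lysates were Western blotted for p53 and p53K382ac. The acetylation level was normalised to vinculin and quantified from two independent experiments.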

[5] = tested on: CREB-binding protein/Histone acetyltransferase p300/Cellular tumor antigen p53 (Homo sapiens), P04637+Q09472+Q92793 [Y220C]; experiment: AceTAC activity at FLAG-tagged p53Y220C mutant (unknown origin) expressed in human NCI-H1299 cells expressing p300/CBP and transfected with p300 siRNA assessed as increase in p53 acetylation at lysine 382 residue at 1 to 10 uM incubated for 24 hrs by western blot analysis; assay type: cell-based; details: dose 1-10 µM; summary of the method: as §1
[6] = tested on: CREB-binding protein/Histone acetyltransferase p300/Cellular tumor antigen p53 (Homo sapiens), P04637+Q09472+Q92793 [Y220C]; experiment: Induction of interaction between FLAG-tagged p53Y220C mutant (unknown origin) and p300/CBP expressed in human NCI-H1299 cells at 10 uM pretreated for 2 hrs with p300/CBP bromodomain binder, 4-(2-(5-(3,5-dimethylisoxazol-4-yl)-2-(3-fluoro-4-methoxyphenethyl)-1H-benzo[d]imidazol-1-yl)ethyl)morpholine followed by incubation with compound for 18 hrs by co-immunoprecipitation analysis; assay type: cell-based
Summary of the method: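 NCI-H1299 (p53Y220C) cells were pretreated for 2 h with a 10 μM p53Y220C binder or a 10 μM p300 binder, then given compound at 3 μM for 18 h. p53-FLAG pull-down was followed by Western blot analysis.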

[7] = tested on: NCI-H1299; experiment: Antiproliferative activity against human NCI-H1299 cells expressing p53Y220C mutant and transfected with p300 siRNA assessed as reduction in cell viability at 0.47 to 15 uM incubated for 3 days by WST-8 assay; assay type: functional, cell-based; details: dose 0.47-15 µM, time 3.0 day
Summary of the method: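 NCI-H1299 p53Y220C cells were first transfected with p300 siRNA for 72 h, then exposed to compound across the concentration series for 72 h. Viability is mean ± SD from three independent experiments.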

[8] = tested on: CREB-binding protein/Histone acetyltransferase p300/Cellular tumor antigen p53 (Homo sapiens), P04637+Q09472+Q92793 [Y220C]; experiment: AceTAC activity at FLAG-tagged p53Y220C mutant (unknown origin) expressed in human NCI-H1299 cells expressing p300/CBP assessed as upregulation of p21 mRNA expression at 3 uM incubated for 24 hrs by RT-qPCR analysis; assay type: cell-based
Summary of the method: (§2)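 NCI-H1299 p53Y220C cells were treated with DMSO or compound at 3 μM for 24 h. mRNA of p53-target genes was measured by RT-qPCR, normalised to GAPDH and expressed relative to DMSO control. Values are mean ± SD of three independent experiments.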

[9] = tested on: CREB-binding protein/Histone acetyltransferase p300/Cellular tumor antigen p53 (Homo sapiens), P04637+Q09472+Q92793 [Y220C]; experiment: AceTAC activity at FLAG-tagged p53Y220C mutant (unknown origin) expressed in human NCI-H1299 cells expressing p300/CBP assessed as upregulation of GADD45A mRNA expression at 3 uM incubated for 24 hrs by RT-PCR analysis; assay type: cell-based; summary of the method: as §2
[10] = tested on: CREB-binding protein/Histone acetyltransferase p300/Cellular tumor antigen p53 (Homo sapiens), P04637+Q09472+Q92793 [Y220C]; experiment: AceTAC activity at FLAG-tagged p53Y220C mutant (unknown origin) expressed in human NCI-H1299 cells expressing p300/CBP assessed as downregulation of SLC7A11 mRNA expression at 3 uM incubated for 24 hrs by RT-PCR analysis; assay type: cell-based; summary of the method: as §2
[11] = tested on: BXPC-3; experiment: Antiproliferative activity against human BXPC-3 cells harboring p53Y220C mutant assessed as inhibition of cell growth incubated for 72 hrs by WST-8 assay; assay type: functional
Summary of the method: (§3)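 BxPC3 or NUGC-3 cells were treated with DMSO or compound over a concentration range for 72 h before the viability read-out. Values are mean ± SD of technical triplicates from three biological experiments.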

[12] = tested on: NUGC-3; experiment: Antiproliferative activity against human NUGC-3 cells harboring p53Y220C mutant assessed as inhibition of cell growth incubated for 72 hrs by WST-8 assay; assay type: functional; summary of the method: as §3
[13] = tested on: CREB-binding protein/Histone acetyltransferase p300/Cellular tumor antigen p53 (Homo sapiens), P04637+Q09472+Q92793 [Y220C]; experiment: AceTAC activity at p53Y220C mutant in human BXPC-3 cells expressing p300/CBP assessed as increase in p53 acetylation at lysine 382 residue incubated for 24 hrs by western blot analysis; assay type: cell-based; details: dose 1-10 µM
Summary of the method: (§4)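 BxPC3 or NUGC-3 cells, which express p53Y220C endogenously, were treated with DMSO or compound at 1, 3 or 10 μM for 24 h. Lysates were Western blotted for p53 and p53K382ac, with vinculin as loading control. Representative of two independent experiments.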

[14] = tested on: CREB-binding protein/Histone acetyltransferase p300/Cellular tumor antigen p53 (Homo sapiens), P04637+Q09472+Q92793 [Y220C]; experiment: AceTAC activity at p53Y220C mutant in human NUGC-3 cells expressing p300/CBP assessed as increase in p53 acetylation at lysine 382 residue incubated for 24 hrs by western blot analysis; assay type: cell-based; details: dose 1-10 µM; summary of the method: as §4
[15] = tested on: U2OS; experiment: Cytotoxicity against human U2OS cells harboring wild type p53 assessed as inhibition of cell growth incubated for 72 hrs by WST-8 assay; assay type: toxicity, cell-based
Summary of the method: (§5)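 U2OS (WT p53) or normal prostate PNT2 cells were treated for 72 h at the indicated concentrations. Viability is mean ± SD of technical triplicates from two biological experiments.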

[16] = Cytotoxicity against human U2OS cells harboring wild type p53 assessed as inhibition of cell growth at 10 uM incubated for 72 hrs by WST-8 assay; assay type: toxicity, cell-based; summary of the method: as §5
[17] = Plasma concentration in Swiss albino mouse at 50 mg/kg, ip measured after 8 hrs by LC-MS/MS analysis; assay type: ADME, organism-based
Summary of the method: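 Swiss albino mice received a single 50 mg/kg intraperitoneal injection. Plasma levels were followed over 8 h. Each point is the mean ± SEM of three mice.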

[18] = Toxicity in Swiss albino mouse assessed as tolerability at 50 mg/kg, ip measured for 8 hrs; assay type: organism-based; details: in vivo

For `CCn1c2ccc(CNCCOCCOCCOCCC(=O)NCCOc3ccc(CCc4nc5cc(-c6c(C)noc6C)ccc5n4CCN4CCOCC4)cc3F)cc2c2ccc(-c3cc(C)cs3)cc21`, the Activity [1] was 235%, the GI50 ([2]; NCI-H1299, 72 h, time 3 day) was 3 µM and the Activity ([2]; time 3.0 day) was “Dose-Dependent Effect”. The Activity [3] was “Active”, the Activity [4] was “Active” and the Activity [5] was “inactive”. For the same compound, the Activity [6] was “inactive”, the Activity [7] was “inactive” and the Activity [8] was “Active”. For the same compound, the Activity [9] was “Active”, the Activity [10] was “Active” and the GI50 [11] was 2.16 µM. The GI50 [12] was 1.83 µM, the Activity [13] was “Dose-Dependent Effect” and the Activity [14] was “Dose-Dependent Effect”. For the same compound, the GI50 [15] was over 10 µM, the inhibition at 72 h, 10 µM [16] was 30% and the concentration at 8 h [17] was over 0.4 µM. The Activity [18] was “Non-Toxic”.
